Results pooled from the literature.
HTR5A: 5-hydroxytryptamine receptor 5A (HTR5A, Homo sapiens, UniProt P47898)
DRD4: D(4) dopamine receptor (DRD4, Homo sapiens, UniProt P21917)
ABHD6: Monoacylglycerol lipase ABHD6 (ABHD6, Homo sapiens, UniProt Q9BV23)
VASP: Vasodilator-stimulated phosphoprotein (VASP, Homo sapiens, UniProt P50552)

CNc1nc2cc(OCCCCN3CCN(c4cccc(Cl)c4Cl)CC3)ccc2s1
Ki (HTR5A; ligand displacement, radioligand): 1.3 µM

CN1CCc2c(c3ccccc3n2Cc2ccccc2)C1
Ki (HTR5A; ligand displacement, radioligand): 0.13 µM

C=C1CC1CC(=O)SCCNC(=O)CCNC(=O)[C@H](O)C(C)(C)COP(=O)(O)OP(=O)(O)OC[C@H]1O[C@@H](n2cnc3c(N)ncnc32)[C@H](O)[C@@H]1OP(=O)(O)O (mixture of isomers)
Kd (IVD (Homo sapiens, UniProt P26440); binding, absorbance): ~22.5 µM

CC(CCc1ccc(O)cc1)NCCc1ccc(O)c(O)c1 (stereo not shown)
IC50 (DRD4; ligand displacement, radioligand): 2.42 µM

CN(C(=O)Oc1nsnc1N1CCCCC1)c1ccc([N+](=O)[O-])cc1
IC50 (ABHD6; enzyme activity, inhibitor, fluorescence; lysate): 1.25 µM

CC(=O)N[C@@H](Cc1ccccc1Cl)C(=O)N1CCC[C@H]1C(=O)N1CCC[C@H]1C(=O)N1CCC[C@H]1C(=O)N1CCC[C@H]1C(=O)O
Kd (VASP; binding, fluorescence): 13 µM

CN(Cc1ccc(NC(=O)C2=Cc3cc(-c4ccc(OCCCF)cc4)ccc3CCC2)cc1)C1CCOCC1
Ki (HTR5A; ligand displacement, radioligand): 5.01 µM

COc1cc(C(=O)N2CC[C@@H](O)[C@@H](N)C2)cc2nc(-c3cc4ccccc4n3CC3CC3)n(C)c12
EC50 (Nuclear receptor subfamily 1 group I member 2 (NR1I2, Homo sapiens, UniProt O75469); reporter gene, agonist, luciferase): > 50.1 µM

O=P(O)(O)Oc1ccccc1OP(=O)(O)O
Ki (Signal transducer and activator of transcription 6, SH2 (Homo sapiens, UniProt P42226); ligand displacement, FP): 18 µM

CN(C(=O)Oc1nsnc1N1CCCCC1)C1CCCCCCC1
IC50 (ABHD6; enzyme activity, inhibitor, fluorescence; lysate): 0.072 µM

CC(=O)N[C@@H](CO)C(=O)N[C@@H](Cc1ccccc1)C(=O)N[C@@H](CCC(=O)O)C(=O)N[C@@H](Cc1ccccc1Cl)C(=O)N1CCC[C@H]1C(=O)N1CCC[C@H]1C(=O)N1CCC[C@H]1C(=O)N1CCC[C@H]1C(=O)N[C@H](C(=O)N[C@@H](CCC(=O)O)C(=O)N[C@@H](CC(=O)O)C(=O)N[C@@H](CCC(=O)O)C(=O)N[C@@H](CC(C)C)C(N)=O)[C@@H](C)O
Kd (VASP; binding, fluorescence): 1.5 µM

CN(C(=O)Oc1nsnc1N1CCCCC1)c1cccc([N+](=O)[O-])c1
IC50 (ABHD6; enzyme activity, inhibitor, fluorescence; lysate): 1.2 µM

OC(c1ccc(F)cc1)C(F)(F)CCN1CCC(O)(c2ccc(Cl)cc2)CC1 (racemic)
Ki (DRD4; cell-free assay, radioligand): 0.0516 µM
